The values that follow come from ChEMBL document CHEMBL3243931, “Dihydroretinoic acids and their derivatives. Synthesis and biological activity” (1977).

For experiment [1], the system named is Mus musculus. The experiment can be described thus: Activity against chemically-induced skin papillomas in Swiss albino mouse assessed as change in total papilloma diameter at 80 mg/kg/day, ip administered five times per week for 2 weeks measured on day 14. It is filed as functional. The conditions noted are these: route intraperitoneal.
For experiment [2], the system named is Mus musculus. The experiment can be described thus: Activity against chemically-induced skin papillomas in Swiss albino mouse assessed as change in total papilloma diameter at 10 mg/kg/day, ip administered five times per week for 2 weeks measured on day 14. The settings on record: route intraperitoneal. It is filed as functional.
Experiment [3] concerns Hamster. In words: Reversal of keratinized lesions in vitamin A deficient hamster tracheal organ culture assessed as cultures with keratin and keratohyaline granules at 0.1 uM after 7 days (reference value: 93%). It is filed as functional, Cricetinae, Trachea.
Experiment [4] deals with Hamster. In words: Reversal of keratinized lesions in vitamin A deficient hamster tracheal organ culture assessed as cultures with keratin and keratohyaline granules at 10 nM after 7 days (reference value: 93%). The class given is functional, Cricetinae, Trachea.
Experiment [5] relates to Hamster. In words: Reversal of keratinized lesions in vitamin A deficient hamster tracheal organ culture assessed as cultures with keratin and keratohyaline granules at 1 nM after 7 days (reference value: 93%). It is filed as functional, Cricetinae, Trachea.
A short description of experiment [6]: Increase in RNA content in mouse epidermal cells at 1 nM after 3 days. It is filed as functional. A digest of the protocol:
(§1)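 Mouse skin epidermal cell cultures grown 3 days with retinoid added from Me2SO stock (final Me2SO ≤1.0%); controls received equivalent Me2SO and no retinoid. RNA measured; value is percentage increase over control cultures; 6–9 cultures per concentration.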

A short description of experiment [7]: Increase in RNA content in mouse epidermal cells at 0.1 uM after 3 days. It is filed as functional. Put shortly: as §1
Experiment [8] in a line: Increase in RNA content in mouse epidermal cells at 10 nM after 3 days. It is filed as functional. Put shortly:
as §1

Experiment [9] is described as follows: Increase in RNA content in mouse epidermal cells at 1 uM after 3 days. The class given is functional. Put shortly:
as §1

For experiment [10], the system named is Hamster. The experiment can be described thus: Reversal of keratinized lesions in vitamin A deficient hamster tracheal organ culture assessed as cultures with keratin and keratohyaline granules at 1 uM after 7 days (reference value: 93%). It is filed as functional, Cricetinae, Trachea.
The species named for experiment [11] is Mus musculus. In words: Increase in protein content in mouse epidermal cells. The class given is functional, cell-based. A digest of the protocol: (§2)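 Mouse skin epidermal cell cultures with retinoid added to the medium from Me2SO stock (final Me2SO ≤1.0%); controls given equivalent Me2SO; increase in DNA or protein content measured relative to cultures without retinoid.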

Experiment [12] is filed under the species Mus musculus. The experiment can be described thus: Increase in DNA content in mouse epidermal cells. The class given is functional, cell-based. A digest of the protocol: as §2
In experiment [13] the test system is Mus musculus. In words: Activity against chemically-induced skin papillomas in Swiss albino mouse assessed as change in total papilloma diameter at 160 mg/kg/day, ip administered five times per week for 2 weeks measured on day 14. The conditions noted are these: route intraperitoneal. It is filed as functional.
For experiment [14], the system named is Mus musculus. In words: Activity against chemically-induced skin papillomas in Swiss albino mouse assessed as change in total papilloma diameter at 40 mg/kg/day, ip administered five times per week for 2 weeks measured on day 14. The settings on record: route intraperitoneal. The class given is functional.
Experiment [15] in a line: Increase in RNA content in mouse epidermal cells at 0.1 nM after 3 days. It is filed as functional. Put shortly: as §1

The source made the active and inactive calls. The rule behind the calls is not given here.

As for `COC(=O)/C=C(\C)CC/C=C(C)/C=C/c1c(C)cc(C)c(Cl)c1C`, in the experiment with Mus musculus [1], the Activity came out at 29%.

In the case of `CC(/C=C/C1C(C)CCCC1(C)C)=C\C=C\C(C)=C\C(=O)O` (stereo not drawn), the values for the Activity in the experiment with Mus musculus [2], in the experiment on Hamster [4] and with Hamster [5] were -9%, 0% and 6%, respectively. Moreover, the “Cultures with keratinized lesions” value in the experiment with Hamster [3] is reported as 0%.

As to `COC(=O)/C=C(C)/C=C/C=C(C)/C=C/C1=C(C)CCCC1(C)C` [RETINOIC ACID METHYL ESTER], the Activity in experiment [6] turned out to be 8%; in experiment [7] it was 75%; with Hamster [4], 0%; in experiment [8] it was 25%; in experiment [9] it was 126%. Also, the “Cultures with keratinized lesions” value with Hamster [3] worked out at 0%.

As for `COC(=O)/C=C(\C)CC/C=C(C)/C=C/c1c(C)cc(OC)c(Cl)c1C`, the Activity with Mus musculus [1] is 29%.

With `CC1=C(CC/C(C)=C/C=C/C(C)=C\C(=O)O)C(C)(C)CCC1`, in the experiment with Mus musculus [1], the Activity is listed as -28%.

For `COc1cc(C)c(/C=C/C(C)=C/C=C/C(C)=C/C(=O)O)c(C)c1C` [ACITRETIN], the Activity is -43% with Mus musculus [2], 35% in the experiment on Hamster [4], 100% in the experiment on Hamster [5] and 0% with Hamster [10]. Further, in the experiment on Hamster [3], the “Cultures with keratinized lesions” value came to 0%.

Regarding `COC(=O)/C=C(C)/C=C/C=C(\C)CCc1c(C)cc(OC)c(Cl)c1C`, in the experiment on Mus musculus [1], the Activity amounted to 1%.

For `CC1=C(CC/C(C)=C/C=C/C(C)=C/C(=O)O)C(C)(C)CCC1`, the Activity in the experiment on Mus musculus [1] is on record as -33%; in experiment [6], 1%; in [7], 115%; with Hamster [4], 25%; in [8] it was 82%; in experiment [9], 106%. The result in the experiment filed under Mus musculus [11] and in the experiment filed under Mus musculus [12] was Active. Moreover, the “Cultures with keratinized lesions” value in the experiment on Hamster [3] stood at 0%.

Consider `COC(=O)/C=C(C)/C=C/C=C(\C)CCc1c(C)cc(N(C)C)cc1C`, for which the Activity in the experiment with Mus musculus [1] was found to be 20%.

For the molecule `COc1cc(C)c(/C=C/C(C)=C/CC/C(C)=C/C(=O)O)c(C)c1C`, the Activity with Mus musculus [1] was -17%; in the experiment with Hamster [4] it was 86%; in the experiment with Hamster [10], 0%; in the experiment with Mus musculus [13] it was -66%. Besides, the “Cultures with keratinized lesions” value in the experiment with Hamster [3] is on record as 44%.

Take `CC1=C(/C=C/C(C)C/C=C/C(C)=C/C(=O)O)C(C)(C)CCC1` (racemic): the Activity in [6] came to 3%; in [7] it was 29%; with Hamster [4], 96%; in experiment [8], 28%; in experiment [9], 118%. For the same molecule, the result in the experiment listed under Mus musculus [11] and in the experiment listed under Mus musculus [12] was Active. Besides, the “Cultures with keratinized lesions” value in the experiment with Hamster [3] amounted to 52%.

`CCOC(=O)/C=C(C)/C=C/C=C(C)/C=C/C1=C(C)CCCC1(C)C`: the Activity in the experiment with Mus musculus [1] is -47%; in experiment [6], 23%; in experiment [7], 102%; in the experiment with Hamster [4], 0%; in [8], 57%; in experiment [9] it was 123%. Besides, in the experiment on Hamster [3], the “Cultures with keratinized lesions” value stood at 0%.

With `CCOC(=O)CC(C)/C=C/C=C(C)/C=C/C1=C(C)CCCC1(C)C` (stereo not drawn), the Activity is reported as 12% in [6]; 13% in experiment [7]; 83% in the experiment with Hamster [4]; -14% in the experiment with Mus musculus [13]; 12% in experiment [8]; 69% in experiment [9]. Also, the result in the experiment filed under Mus musculus [11] and in the experiment listed under Mus musculus [12] was Active. For the same molecule, the “Cultures with keratinized lesions” value with Hamster [3] is reported as 12%.

As to `COC(=O)/C=C(\C)CC/C=C(C)/C=C/C1=C(C)CCCC1(C)C`, the Activity in the experiment on Mus musculus [1] is -13%; in experiment [6], 3%; in [7], 5%; with Hamster [4], 83%; in experiment [8] it was 9%; in experiment [9] it was 21%. For the same molecule, the outcome in the experiment listed under Mus musculus [11] and in the experiment filed under Mus musculus [12] was Active. In the experiment on Hamster [3], the “Cultures with keratinized lesions” value is 24%.

With `CC1=C(/C=C/C(C)=C/C=C/C(C)=C/C(=O)O)C(C)(C)CCC1` [TRETINOIN], the Activity in the experiment with Mus musculus [14] is on record as -55%; in experiment [6], 68%; in the experiment with Hamster [4], 3%; in the experiment on Hamster [5], 0%; in [15], 19%; in experiment [8] it was 100%. In the experiment on Hamster [3], the “Cultures with keratinized lesions” value is on record as 0%.

For the molecule `COc1cc(C)c(CC/C(C)=C/C=C/C(C)=C/C(=O)O)c(C)c1C`, the results for the Activity in the experiment on Mus musculus [1], in the experiment with Hamster [4] and in the experiment with Hamster [10] were -35%, 85% and 0%, respectively. For the same molecule, the “Cultures with keratinized lesions” value in the experiment on Hamster [3] is 63%.
